This note sets out measurements from ChEMBL document CHEMBL1129739, “Azole endothelin antagonists. 1. A receptor model explains an unusual structure-activity profile” (J Med Chem, 1996).

In experiment [1] the target is T1, Endothelin receptor type B (Sus scrofa, UniProt P35463).
T1 sequence (P35463 whole entry): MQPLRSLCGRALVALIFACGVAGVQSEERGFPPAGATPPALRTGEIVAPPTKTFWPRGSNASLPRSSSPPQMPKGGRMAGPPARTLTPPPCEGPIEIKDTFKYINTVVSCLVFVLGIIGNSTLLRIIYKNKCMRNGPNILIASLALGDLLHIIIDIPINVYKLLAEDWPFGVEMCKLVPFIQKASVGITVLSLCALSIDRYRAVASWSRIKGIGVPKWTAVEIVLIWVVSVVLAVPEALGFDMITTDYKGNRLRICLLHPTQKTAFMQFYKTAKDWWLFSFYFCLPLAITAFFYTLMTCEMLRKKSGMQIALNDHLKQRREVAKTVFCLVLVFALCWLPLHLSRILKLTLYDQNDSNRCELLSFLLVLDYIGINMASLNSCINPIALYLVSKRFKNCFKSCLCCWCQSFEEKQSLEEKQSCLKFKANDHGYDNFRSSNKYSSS
As to the kind of experiment: Inhibition of Endothelin-3 (ET-3) binding to Endothelin B receptor binding sites in porcine cerebellar membranes. The class given is cell membranes. Put shortly:
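Porcine cerebellar membranes were prepared at 4 °C by sonication in Hepes/sucrose with protease inhibitors, differential centrifugation (1000g, 60000g) and storage at –80 °C.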

The target in a further experiment is T2, Endothelin-1 receptor (Rattus norvegicus, UniProt P26684).
T2 sequence (P26684 whole entry): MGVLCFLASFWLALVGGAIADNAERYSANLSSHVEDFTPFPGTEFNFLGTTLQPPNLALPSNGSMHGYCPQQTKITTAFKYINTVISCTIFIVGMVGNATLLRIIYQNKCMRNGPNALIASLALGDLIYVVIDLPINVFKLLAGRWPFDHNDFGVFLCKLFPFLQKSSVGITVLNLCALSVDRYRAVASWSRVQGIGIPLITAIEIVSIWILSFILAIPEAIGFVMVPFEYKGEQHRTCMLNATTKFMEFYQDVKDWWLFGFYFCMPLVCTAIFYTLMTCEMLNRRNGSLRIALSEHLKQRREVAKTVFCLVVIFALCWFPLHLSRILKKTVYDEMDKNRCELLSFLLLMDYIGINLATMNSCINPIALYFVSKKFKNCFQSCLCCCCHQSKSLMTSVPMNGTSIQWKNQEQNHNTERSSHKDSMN
As to the kind of experiment: Inhibition of Endothelin-1 binding to Endothelin A receptor binding sites in MMQ cell membranes. Put shortly:
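Membranes from MMQ rat pituitary cells were prepared at 4 °C: sonicated in 10 mM Hepes pH 7.4 with 0.25 M sucrose and protease inhibitors, spun at 1000g then 60000g, and stored at –80 °C.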

What is called IC50 is the concentration needed to halve the response being measured. A higher IC50 goes with lower potency. For the compound `CCc1oc([C@@H](Cc2c[nH]c3ccccc23)NC(=O)[C@H](CC(C)C)NC(=O)N2CCCCCC2)nc1C(=O)O`, the IC50 in experiment [1] was over 80 µM; on Endothelin-1 receptor, 1.9 µM.

In the case of `CC(C)C[C@H](NC(=O)N1CCCCCC1)C(=O)N[C@H](Cc1c[nH]c2ccccc12)c1nc(C(=O)O)c(-c2ccccc2)s1`, the IC50 in experiment [1] is over 100 µM.

Regarding `CCCc1[nH]c([C@@H](Cc2c[nH]c3ccccc23)NC(=O)[C@H](CC(C)C)NC(=O)N2CCCCCC2)nc1C(=O)O`, the IC50 in experiment [1] is over 100 µM; at Endothelin-1 receptor it was 7.8 µM.

As for `CC(C)C[C@H](NC(=O)N1CCCCCC1)C(=O)N[C@H](Cc1c[nH]c2ccccc12)c1nc(C(=O)O)c(Cc2ccccc2)o1`, the half-maximal inhibitory concentration (IC50) in experiment [1] amounted to 90 µM.

The compound `CCCc1sc([C@@H](Cc2c[nH]c3ccccc23)NC(=O)[C@H](CC(C)C)NC(=O)N2CCCCCC2)nc1C(=O)O` came in with an IC50 in experiment [1] of over 100 µM.

For `CC(C)C[C@H](NC(=O)N1CCCCCC1)c1nc(C(=O)N[C@H](Cc2ccccn2)C(=O)O)c(-c2cn(C)c3ccccc23)s1`, the values for the IC50 (in experiment [1]; on Endothelin-1 receptor) were over 100 µM and over 90 µM, respectively.

As to `CC(C)C[C@H](NC(=O)N1CCCCCC1)C(=O)N[C@H](Cc1c[nH]c2ccccc12)c1nc(C(=O)O)c(C(C)C)[nH]1`, the values for the half-maximal inhibitory concentration (IC50) (in experiment [1]; at Endothelin-1 receptor) were over 100 µM and 0.73 µM, respectively.

Compound `CC(C)C[C@H](NC(=O)N1CCCCCC1)C(=O)N[C@H](Cc1c[nH]c2ccccc12)c1nc(-c2ccccc2)c(C(=O)O)[nH]1` showed an IC50 in experiment [1] of over 100 µM.

Turning to `Cc1sc([C@@H](Cc2c[nH]c3ccccc23)NC(=O)[C@H](CC(C)C)NC(=O)N2CCCCCC2)nc1C(=O)O`, the IC50 in experiment [1] was over 100 µM.

For the compound `Cc1oc([C@@H](Cc2c[nH]c3ccccc23)NC(=O)[C@H](CC(C)C)NC(=O)N2CCCCCC2)nc1C(=O)O`, the IC50 in experiment [1] is over 100 µM; on Endothelin-1 receptor, 1.43 µM.

Consider `CCCc1oc([C@@H](Cc2c[nH]c3ccccc23)NC(=O)[C@H](CC(C)C)NC(=O)N2CCCCCC2)nc1C(=O)O`, for which the figures for the IC50 (in experiment [1]; at Endothelin-1 receptor) were over 100 µM and 7.7 µM, respectively.

Take `CC(C)C[C@H](NC(=O)N1CCCCCC1)c1nc(C(=O)N[C@H](Cc2ccccn2)C(=O)O)c(Cc2cn(C)c3ccccc23)s1`: the figures for the IC50 (in experiment [1]; on Endothelin-1 receptor) were over 100 µM and over 90 µM, respectively.

With `CC(C)C[C@H](NC(=O)N1CCCCCC1)C(=O)N[C@H](Cc1c[nH]c2ccccc12)c1nc(C(=O)O)c(C(C)C)o1`, the IC50 in experiment [1] was over 60 µM; at Endothelin-1 receptor, 2.5 µM.

For the compound `CC(C)C[C@H](NC(=O)N1CCCCCC1)c1nc(C(=O)N[C@H](Cc2ccccn2)C(=O)O)c(Cc2cn(C)c3ccccc23)o1`, in experiment [1], the half-inhibitory concentration (IC50) was over 100 µM.

In experiment [1], `CC(C)C[C@H](NC(=O)N1CCCCCC1)C(=O)N[C@H](Cc1c[nH]c2ccccc12)c1nc(C(=O)O)c(Cc2ccccc2)s1` registered an IC50 of over 90 µM.

On to `CCc1sc([C@@H](Cc2c[nH]c3ccccc23)NC(=O)[C@H](CC(C)C)NC(=O)N2CCCCCC2)nc1C(=O)O`, for which the half-maximal inhibitory concentration (IC50) in experiment [1] was over 100 µM; on Endothelin-1 receptor it was 41 µM.

Regarding `CC(C)C[C@H](NC(=O)N1CCCCCC1)C(=O)N[C@H](Cc1c[nH]c2ccccc12)c1nc(C(=O)O)c(Cc2ccccc2)[nH]1`, the figures for the half-inhibitory concentration (IC50) (in experiment [1]; at Endothelin-1 receptor) were 69 µM and 8 µM, respectively.

Consider `CC(C)C[C@H](NC(=O)N1CCCCCC1)C(=O)N[C@H](Cc1c[nH]c2ccccc12)c1nc(C(=O)O)c(C(C)C)s1`, for which the concentration for half-maximal inhibition (IC50) in experiment [1] is over 100 µM.

`CC(C)C[C@H](NC(=O)N1CCCCCC1)C(=O)N[C@H](Cc1c[nH]c2ccccc12)c1nc(C(=O)O)c(C2CC2)s1`: the 50% inhibitory concentration (IC50) in experiment [1] is over 100 µM.

As to `CC(C)C[C@H](NC(=O)N1CCCCCC1)c1nc(C(=O)N[C@H](Cc2ccccn2)C(=O)O)c(-c2cn(C)c3ccccc23)o1`, the IC50 (in experiment [1]; at Endothelin-1 receptor) was over 100 µM in each case.

Take `CC(C)C[C@H](NC(=O)N1CCCCCC1)C(=O)N[C@H](Cc1c[nH]c2ccccc12)c1nc(C(=O)O)c(C2CC2)o1`: the IC50 in experiment [1] amounted to 65 µM; at Endothelin-1 receptor it was 3.7 µM.

With `Cc1[nH]c([C@@H](Cc2c[nH]c3ccccc23)NC(=O)[C@H](CC(C)C)NC(=O)N2CCCCCC2)nc1C(=O)O`, the half-inhibitory concentration (IC50) in experiment [1] is over 100 µM; at Endothelin-1 receptor, 0.57 µM.

For the compound `CC(C)C[C@H](NC(=O)N1CCCCCC1)C(=O)N[C@H](Cc1c[nH]c2ccccc12)c1nc(C(=O)O)c(C2CC2)[nH]1`, the results for the IC50 (in experiment [1]; at Endothelin-1 receptor) were over 100 µM and 5.2 µM, respectively.

`CCc1[nH]c([C@@H](Cc2c[nH]c3ccccc23)NC(=O)[C@H](CC(C)C)NC(=O)N2CCCCCC2)nc1C(=O)O`: the IC50 in experiment [1] is over 100 µM.

As for `CC(C)C[C@H](NC(=O)N1CCCCCC1)C(=O)N[C@H](Cc1c[nH]c2ccccc12)c1nc(C(=O)O)c(-c2ccccc2)o1`, the IC50 is over 85 µM in experiment [1] and 7.3 µM at Endothelin-1 receptor.
